Values joined by “and” are separate entries in the source; they are usually repeats but may differ in a detail not shown here. Equal entries are not always repeated. Where two headings read alike, the source gives them in different places. Values belong to the compound of their own block, whether it stands above or below them.
Key:
PSMA = PSMA (Homo sapiens, UniProt Q04609); assay: PSMA inhibition assay; type: biochemical
Summary of the method: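 LNCaP cell extract as enzyme source, incubated with the inhibitor at various amounts plus 4 μM NAAG for 120 min. Glutamate released was detected with Amplex Red glutamic acid working solution over 60 min, fluorescence ex 530/em 560 nm. […] Triplicate; known PSMA inhibitor as positive control.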

[1] = tested on: PC-3 PIP and PC-3 flu xenografts; settings: SCID mice
[2] = tested on: PSMA+ PC-3 PIP xenografts; settings: cited from earlier work
[3] = Phase II trial, 3 months after treatment; cited from earlier work

Chain of PSMA (Q04609 whole entry): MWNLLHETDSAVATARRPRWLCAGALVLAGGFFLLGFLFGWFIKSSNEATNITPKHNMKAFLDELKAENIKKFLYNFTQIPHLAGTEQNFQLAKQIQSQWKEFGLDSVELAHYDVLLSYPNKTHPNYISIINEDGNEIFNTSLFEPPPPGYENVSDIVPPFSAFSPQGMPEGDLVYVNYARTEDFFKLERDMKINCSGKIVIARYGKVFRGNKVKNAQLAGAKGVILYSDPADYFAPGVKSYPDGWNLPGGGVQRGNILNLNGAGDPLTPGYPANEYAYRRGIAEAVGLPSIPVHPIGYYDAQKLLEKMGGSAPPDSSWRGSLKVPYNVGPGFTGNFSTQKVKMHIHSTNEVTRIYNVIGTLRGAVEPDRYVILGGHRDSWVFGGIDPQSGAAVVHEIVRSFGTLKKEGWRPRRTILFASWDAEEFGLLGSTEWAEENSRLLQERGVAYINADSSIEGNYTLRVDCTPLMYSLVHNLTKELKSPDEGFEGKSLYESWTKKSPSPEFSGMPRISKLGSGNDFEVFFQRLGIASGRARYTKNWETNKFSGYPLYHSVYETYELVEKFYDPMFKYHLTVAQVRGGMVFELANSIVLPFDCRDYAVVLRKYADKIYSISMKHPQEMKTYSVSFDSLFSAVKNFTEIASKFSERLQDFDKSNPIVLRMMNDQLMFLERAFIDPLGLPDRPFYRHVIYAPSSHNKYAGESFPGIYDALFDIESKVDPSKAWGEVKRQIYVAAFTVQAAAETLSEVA

- IC50 (PSMA): 0.43 nM
- Ki (PSMA): 0.09 nM
Structure (SMILES): O=C(O)CC[C@H](NC(=O)N[C@@H](CCC(=O)NCCc1ccc(I)cc1)C(=O)O)C(=O)O [HS-549, (((S)-1-Carboxy-4-((4-iodophenethyl)amino)-4-oxobutyl)carbamoyl)-L-glutamic acid]

Structure (SMILES): O=C(O)CC[C@H](NC(=O)N[C@@H](CCC(=O)NCCc1ccc([131I])cc1)C(=O)O)C(=O)O [[^131I]HS-549]
- Percent injected dose per gram: Blood ([1]; 1 h): 5.90 ± 1.05 % ID/g
- Percent injected dose per gram: Bone ([1]; 1 h): 0.94 ± 0.36 % ID/g
- Percent injected dose per gram: Brain ([1]; 1 h): 0.26 ± 0.08 % ID/g
- Percent injected dose per gram: Heart ([1]; 1 h): 2.30 ± 0.63 % ID/g
- Percent injected dose per gram: Kidneys ([1]; 1 h): 106 ± 18.9 % ID/g
- Percent injected dose per gram: Lg. Int. ([1]; 1 h): 0.52 ± 0.12 % ID/g
- Percent injected dose per gram: Liver ([1]; 1 h): 21.2± 4.14 % ID/g
- Percent injected dose per gram: Lungs ([1]; 1 h): 4.60 ± 1.09 % ID/g
- Percent injected dose per gram: Muscle ([1]; 1 h): 0.86 ± 0.26 % ID/g
- Percent injected dose per gram: PC-3 PIP ([1]; 1 h): 78.1 ± 19.1 % ID/g
- Percent injected dose per gram: PC-3 flu ([1]; 1 h): 2.21 ± 0.53 % ID/g
- Percent injected dose per gram: Sm. Int. ([1]; 1 h): 1.98 ± 0.30 % ID/g
- Percent injected dose per gram: Spleen ([1]; 1 h): 6.76 ± 3.42 % ID/g
- Percent injected dose per gram: Stomach ([1]; 1 h): 0.92 ± 0.20 % ID/g
- Percent injected dose per gram: Thyroid ([1]; 1 h): 1.17 ± 0.43 % ID/g
- Thyroid uptake ([1]; 1 h): 0.30 ± 0.13 %ID
- Tumor-to-blood ratio (PSMA+ PC3 PIP) ([1]; 1 h): 13.3 ± 2.7
- Tumor-to-kidney ratio (PSMA+ PC3 PIP) ([1]; 1 h): 0.74 ± 0.15
- Liver levels relative to co-administered [211At]HS-549 ([1]; 1 h and 2 h, P < 0.05): 3–6 fold
- Percent injected dose per gram: Blood ([1]; 2 h): 2.92 ± 0.32 % ID/g
- Percent injected dose per gram: Bone ([1]; 2 h): 0.65 ± 0.25 % ID/g
- Percent injected dose per gram: Brain ([1]; 2 h): 0.18 ± 0.02 % ID/g
- Percent injected dose per gram: Heart ([1]; 2 h): 1.14 ± 0.18 % ID/g
- Percent injected dose per gram: Kidneys ([1]; 2 h): 96.6 ± 39.1 % ID/g
- Percent injected dose per gram: Lg. Int. ([1]; 2 h): 1.32 ± 0.25 % ID/g
- Percent injected dose per gram: Liver ([1]; 2 h): 26.0 ± 3.09 % ID/g
- Percent injected dose per gram: Lungs ([1]; 2 h): 2.73 ± 0.66 % ID/g
- Percent injected dose per gram: Muscle ([1]; 2 h): 0.46 ± 0.12 % ID/g
- Percent injected dose per gram: PC-3 PIP ([1]; 2 h): 74.7 ± 13.1 % ID/g
- Percent injected dose per gram: PC-3 flu ([1]; 2 h): 1.51 ± 0.30 % ID/g
- Percent injected dose per gram: Sm. Int. ([1]; 2 h): 2.42 ± 0.40 % ID/g
- Percent injected dose per gram: Spleen ([1]; 2 h): 2.71 ± 0.85 % ID/g
- Percent injected dose per gram: Stomach ([1]; 2 h): 0.47 ± 0.17 % ID/g
- Percent injected dose per gram: Thyroid ([1]; 2 h): 0.69 ± 0.29 % ID/g
- Tumor-to-blood ratio (PSMA+ PC3 PIP) ([1]; 2 h): 26 ± 5.3
- Tumor-to-kidney ratio (PSMA+ PC3 PIP) ([1]; 2 h): 0.87 ± 0.30
- Percent injected dose per gram: Blood ([1]; 21 h): 1.39 ± 0.35 % ID/g
- Percent injected dose per gram: Bone ([1]; 21 h): 0.20 ± 0.05 % ID/g
- Percent injected dose per gram: Brain ([1]; 21 h): 0.08 ± 0.02 % ID/g
- Percent injected dose per gram: Heart ([1]; 21 h): 0.41 ± 0.09 % ID/g
- Percent injected dose per gram: Kidneys ([1]; 21 h): 3.13 ± 1.65 % ID/g
- Percent injected dose per gram: Lg. Int. ([1]; 21 h): 0.63 ± 0.39 % ID/g
- Percent injected dose per gram: Liver ([1]; 21 h): 1.86 ± 0.51 % ID/g
- Percent injected dose per gram: Lungs ([1]; 21 h): 0.87 ± 0.27 % ID/g
- Percent injected dose per gram: Muscle ([1]; 21 h): 0.16 ± 0.04 % ID/g
- Percent injected dose per gram: PC-3 PIP ([1]; 21 h): 22.6 ± 22.1 % ID/g
- Percent injected dose per gram: PC-3 flu ([1]; 21 h): 0.44 ± 0.18 % ID/g
- Percent injected dose per gram: Sm. Int. ([1]; 21 h): 0.37 ± 0.06 % ID/g
- Percent injected dose per gram: Spleen ([1]; 21 h): 0.29 ± 0.12 % ID/g
- Percent injected dose per gram: Stomach ([1]; 21 h): 0.14 ± 0.04 % ID/g
- Percent injected dose per gram: Thyroid ([1]; 21 h): 0.36 ± 0.05 % ID/g
- Thyroid uptake ([1]; 21 h): 0.08 ± 0.01 %ID
- Tumor-to-blood ratio (PSMA+ PC3 PIP) ([1]; 21 h): 18 ± 19
- Tumor-to-kidney ratio (PSMA+ PC3 PIP) ([1]; 21 h): 6.26 ± 4.04

Structure (SMILES): O=C(O)CC[C@H](NC(=O)N[C@@H](CCCCNC(=O)c1ccc([211At])cc1)C(=O)O)C(=O)O [[^211At]DCABzL, (((S)-1-carboxy-5-(4-[^211At]astinatobenzamido)pentyl)carbamoyl)-L-glutamic acid]
- Stomach activity level, range over time points ([2]; %ID/organ): 3.8 – 8.2%
- Thyroid radioactivity level, range over time points ([2]; %ID/organ): 0.5–1.3%
- Peak uptake in subcutaneous PC3 PSMA+ PIP xenografts [2]: > 30 % ID/g

Structure (SMILES): O=C(O)CC[C@H](NC(=O)N[C@@H](CCC(=O)NCCc1ccc([211At])cc1)C(=O)O)C(=O)O [[^211At]HS-549]
- Percent injected dose per gram: Blood ([1]; 1 h): 5.5 ± 0.8 % ID/g and 5.53 ± 0.84 % ID/g
- Percent injected dose per gram: Bone ([1]; 1 h): 1.49 ± 0.40 % ID/g
- Percent injected dose per gram: Brain ([1]; 1 h): 0.46 ± 0.09 % ID/g
- Percent injected dose per gram: Heart ([1]; 1 h): 4.34 ± 0.96 % ID/g
- Percent injected dose per gram: Kidneys ([1]; 1 h): 46.7 ± 8.2 % ID/g
- Percent injected dose per gram: Lg. Int. ([1]; 1 h): 1.16 ± 0.20 % ID/g
- Percent injected dose per gram: Liver ([1]; 1 h): 7.94 ± 2.15 % ID/g
- Percent injected dose per gram: Lungs ([1]; 1 h): 9.77 ± 1.75 % ID/g
- Percent injected dose per gram: Muscle ([1]; 1 h): 1.11 ± 0.29 % ID/g
- Percent injected dose per gram: PC-3 PIP ([1]; 1 h): 43.2 ± 9.8 % ID/g
- Percent injected dose per gram: PC-3 flu ([1]; 1 h): 3.48 ± 0.53 % ID/g
- Percent injected dose per gram: Sm. Int. ([1]; 1 h): 5.52 ± 1.57 % ID/g
- Percent injected dose per gram: Spleen ([1]; 1 h): 8.79 ± 2.09 % ID/g
- Percent injected dose per gram: Stomach ([1]; 1 h): 7.07 ± 2.24 % ID/g
- Percent injected dose per gram: Thyroid ([1]; 1 h): 3.24 ± 0.56 % ID/g
- Percent injected dose per gram: Blood ([1]; 2 h): 2.8 ± 0.4 % ID/g and 2.87 ± 0.40 % ID/g
- Percent injected dose per gram: Brain ([1]; 2 h): 0.39 ± 0.06 % ID/g
- Percent injected dose per gram: Heart ([1]; 2 h): 3.36 ± 0.59 % ID/g
- Percent injected dose per gram: Kidneys ([1]; 2 h): 40.4 ± 15.5 % ID/g
- Percent injected dose per gram: Lg. Int. ([1]; 2 h): 4.59 ± 0.81 % ID/g
- Percent injected dose per gram: Liver ([1]; 2 h): 4.65 ±1.28 % ID/g
- Percent injected dose per gram: Lungs ([1]; 2 h): 8.24 ± 2.25 % ID/g
- Percent injected dose per gram: Muscle ([1]; 2 h): 0.76 ± 0.18 % ID/g
- Percent injected dose per gram: PC-3 PIP ([1]; 2 h): 42.0 ± 7.16 % ID/g
- Percent injected dose per gram: PC-3 flu ([1]; 2 h): 2.82 ±0.60 % ID/g
- Percent injected dose per gram: Sm. Int. ([1]; 2 h): 3.81 ± 1.24 % ID/g
- Percent injected dose per gram: Spleen ([1]; 2 h): 6.13 ± 1.59 % ID/g
- Percent injected dose per gram: Stomach ([1]; 2 h): 14.3 ± 3.2 % ID/g
- Percent injected dose per gram: Thyroid ([1]; 2 h): 4.11 ± 2.00 % ID/g
- Percent injected dose per gram: Blood ([1]; 21 h): 0.92 ± 0.15 % ID/g
- Percent injected dose per gram: Bone ([1]; 21 h): 0.60 ± 0.17 % ID/g
- Percent injected dose per gram: Brain ([1]; 21 h): 0.17 ± 0.03 % ID/g
- Percent injected dose per gram: Kidneys ([1]; 21 h): 2.60 ± 0.77 % ID/g
- Percent injected dose per gram: Lg. Int. ([1]; 21 h): 0.93 ± 0.41 % ID/g
- Percent injected dose per gram: Liver ([1]; 21 h): 0.89 ± 0.13 % ID/g
- Percent injected dose per gram: Lungs ([1]; 21 h): 4.3 ± 0.7 % ID/g and 4.26 ± 0.72 % ID/g
- Percent injected dose per gram: Muscle ([1]; 21 h): 0.29 ± 0.09 % ID/g
- Percent injected dose per gram: PC-3 PIP ([1]; 21 h): 10.6 ± 9.91 % ID/g
- Percent injected dose per gram: Sm. Int. ([1]; 21 h): 1.28 ± 0.30 % ID/g
- Percent injected dose per gram: Spleen ([1]; 21 h): 2.31 ± 0.67 % ID/g
- Percent injected dose per gram: Stomach ([1]; 21 h): 12.6 ± 6.20 % ID/g
- Percent injected dose per gram: Thyroid ([1]; 21 h): 3.78 ± 0.63 % ID/g
- Stomach activity level, range over time points ([1]; %ID/organ): 3.2 −8.7 %ID
- Thyroid radioactivity level, range over time points ([1]; %ID/organ, all time points): 0.8–0.9 %ID

Structure (SMILES): O=C([O-])CN1CCN(CC(=O)[O-])CCN(CC(=O)NCC2CCC(C(=O)N[C@@H](Cc3ccc4ccccc4c3)C(=O)NCCCC[C@H](NC(=O)N[C@@H](CCC(=O)O)C(=O)O)C(=O)O)CC2)CCN(CC(=O)[O-])CC1.[177Lu+3] (some centres unmarked) [^177Lu-labeled PSMA-617]
- Patients with reductions in tumor volume [3]: about 40%
